According to ChEMBL document CHEMBL3580600, “Design, Synthesis, and Evaluation of 4- and 5-Substituted o-(Octanesulfonamido)benzoic Acids as Inhibitors of Glycerol-3-Phosphate Acyltransferase” (Medchemcomm, 2014):
pIC50: −log10 of the molar value.

Biological target: T1, Glycerol-3-phosphate acyltransferase 1, mitochondrial (Mus musculus, UniProt Q61586)
T1 sequence (Q61586 whole entry): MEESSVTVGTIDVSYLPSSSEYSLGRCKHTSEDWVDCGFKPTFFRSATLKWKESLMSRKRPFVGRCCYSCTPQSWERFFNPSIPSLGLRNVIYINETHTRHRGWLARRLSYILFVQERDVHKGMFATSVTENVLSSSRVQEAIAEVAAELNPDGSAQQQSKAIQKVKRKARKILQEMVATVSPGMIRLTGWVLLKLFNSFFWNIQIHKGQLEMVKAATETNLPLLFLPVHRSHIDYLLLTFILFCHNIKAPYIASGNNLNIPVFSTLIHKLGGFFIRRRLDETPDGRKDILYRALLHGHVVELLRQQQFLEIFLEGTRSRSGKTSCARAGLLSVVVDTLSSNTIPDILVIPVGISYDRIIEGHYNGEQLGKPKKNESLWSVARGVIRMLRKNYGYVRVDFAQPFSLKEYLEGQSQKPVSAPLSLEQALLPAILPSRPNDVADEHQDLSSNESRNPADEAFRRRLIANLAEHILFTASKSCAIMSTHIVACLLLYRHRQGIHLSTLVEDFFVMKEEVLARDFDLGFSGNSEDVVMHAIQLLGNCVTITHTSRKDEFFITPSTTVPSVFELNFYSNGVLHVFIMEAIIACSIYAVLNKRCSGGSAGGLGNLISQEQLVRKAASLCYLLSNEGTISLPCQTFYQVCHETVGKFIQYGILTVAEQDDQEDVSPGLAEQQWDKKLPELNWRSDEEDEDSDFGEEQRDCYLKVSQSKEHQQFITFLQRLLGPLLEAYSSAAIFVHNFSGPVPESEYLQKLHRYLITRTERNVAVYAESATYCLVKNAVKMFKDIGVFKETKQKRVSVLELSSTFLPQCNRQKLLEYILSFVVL
Test: Inhibition of GPAT in BALB/c mouse mitochondria using 14C-labeled glycerol-3-phosphate and palmitoyl-CoA incubated for 10 mins by scintillation counting method
Summary of the method: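 Mitochondria isolated from freshly harvested BALB/c mouse liver by differential centrifugation (1000 × g, then 3500 × g, twice) and resuspended in HEPES pH 7.4 storage buffer. Reaction in 75 mM Tris/HCl pH 7.4, 4 mM MgCl₂, 2 mg/mL BSA, 14C-glycerol-3-phosphate (7.6 mCi/mmol), 50 μM palmitoyl-CoA. Inhibitor 0–40 μg/mL in DMSO. Triplicates. IC50 taken relative to DMSO vehicle control activity.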

Structure (SMILES) | pIC50
CCCCCCCCS(=O)(=O)Nc1ccc(C(=O)c2ccccc2OC)cc1C(=O)O | 4.23
CCCCCCCCS(=O)(=O)Nc1cc(-c2ccccc2F)ccc1C(=O)O | 4.33
CCCCCCCCS(=O)(=O)Nc1ccc(C(=O)c2ccc(CCCC)cc2)cc1C(=O)O | 4.50
CCCCCCCCS(=O)(=O)Nc1cc(/C=C/c2ccc(OC)cc2)ccc1C(=O)O | 4.41
CCCCCCCCS(=O)(=O)Nc1cc(/C=C/c2ccccc2)ccc1C(=O)O | 4.42
CCCCCCCCS(=O)(=O)Nc1ccc(/C=C/c2ccc(OC)cc2)cc1C(=O)O | 4.43
CCCCCCCCS(=O)(=O)Nc1ccc(-c2cccc(F)c2)cc1C(=O)O | 4.42
CCCCCCCCS(=O)(=O)Nc1cc(CCc2ccc(OC)cc2)ccc1C(=O)O | 4.37
CCCCCCCCS(=O)(=O)Nc1ccc(-c2ccccc2O)cc1C(=O)O | 4.21
CCCCCCCCS(=O)(=O)Nc1cc(CCc2ccccc2)ccc1C(=O)O | 4.43
CCCCCCCCS(=O)(=O)Nc1ccc(C(=O)c2ccc(OC)cc2)cc1C(=O)O | 4.35
CCCCCCCCS(=O)(=O)Nc1cc(-c2ccc(O)cc2)ccc1C(=O)O | 4.19
CCCCCCCCS(=O)(=O)Nc1cc(-c2cccc(F)c2)ccc1C(=O)O | 4.49
CCCCCCCCS(=O)(=O)Nc1ccc(-c2ccc(O)cc2)cc1C(=O)O | 4.33
CCCCCCCCS(=O)(=O)Nc1ccc(CCc2ccccc2)cc1C(=O)O | 4.43
CCCCCCCCS(=O)(=O)Nc1ccc(-c2ccccc2F)cc1C(=O)O | 4.46

Compounds with a higher pIC50, results first:

pIC50 | Structure (SMILES)
4.80 | CCCCCCCCS(=O)(=O)Nc1cc(-c2ccc(CCCC)cc2)ccc1C(=O)O
4.71 | CCCCCCCCS(=O)(=O)Nc1ccc(-c2ccc(OC)cc2)cc1C(=O)O
5.04 | CCCCCCCCS(=O)(=O)Nc1ccc(-c2ccc(Cl)cc2)cc1C(=O)O
4.58 | CCCCCCCCS(=O)(=O)Nc1ccc(CCc2ccc(OC)cc2)cc1C(=O)O
4.74 | CCCCCCCCS(=O)(=O)Nc1cc(-c2ccc(Cl)cc2)ccc1C(=O)O
5.00 | CCCCCCCCS(=O)(=O)Nc1ccc(-c2ccccc2-c2ccccc2)cc1C(=O)O
5.05 | CCCCCCCCS(=O)(=O)Nc1ccc(-c2ccc(CCCC)cc2)cc1C(=O)O
4.79 | CCCCCCCCS(=O)(=O)Nc1ccc(/C=C/c2ccccc2)cc1C(=O)O
4.57 | CCCCCCCCS(=O)(=O)Nc1cc(-c2ccccc2Cl)ccc1C(=O)O
4.89 | CCCCCCCCS(=O)(=O)Nc1ccc(C(=O)c2ccc(-c3ccccc3)cc2)cc1C(=O)O
4.86 | CCCCCCCCS(=O)(=O)Nc1cc(-c2cccc(Cl)c2)ccc1C(=O)O
4.77 | CCCCCCCCS(=O)(=O)Nc1cc(-c2ccccc2-c2ccccc2)ccc1C(=O)O
4.87 | CCCCCCCCS(=O)(=O)Nc1cc(-c2ccc(-c3ccccc3)cc2)ccc1C(=O)O
4.79 | CCCCCCCCS(=O)(=O)Nc1cc(-c2ccccc2OC)ccc1C(=O)O
5.07 | CCCCCCCCS(=O)(=O)Nc1cc(C(=O)c2ccc(-c3ccccc3)cc2)ccc1C(=O)O
4.54 | CCCCCCCCS(=O)(=O)Nc1ccc(-c2ccc(-c3ccccc3)cc2)cc1C(=O)O
5.05 | CCCCCCCCS(=O)(=O)Nc1ccc(-c2cccc(Cl)c2)cc1C(=O)O
4.56 | CCCCCCCCS(=O)(=O)Nc1ccc(-c2ccccc2OC)cc1C(=O)O
4.80 | CCCCCCCCS(=O)(=O)Nc1cc(C(=O)c2ccc(CCCC)cc2)ccc1C(=O)O
4.88 | CCCCCCCCS(=O)(=O)Nc1cc(-c2ccc(OC)cc2)ccc1C(=O)O
